Measured values: ChEMBL document CHEMBL4196009, “Novel vitexin-inspired scaffold against leukemia” (Eur J Med Chem, 2018)
Calls of active or inactive are those of the source. No cut-off for these calls is given here.

What was measured:
[1] = test system: KOPN-8; assay: Induction of apoptosis in human KOPN8 cells assessed as viable cells at 10 uM after 24 hrs by Annexin V-FITC/propidium iodide staining-based flow cytometry (reference value: 85.2%); assay type: functional; conditions: KOPN-8, 24 h, read-out: Activity
Summary of the method: (§1)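 KOPN-8 cells were treated for 24 h, with a DMSO vehicle control and a staurosporine positive control. Cells were stained with FITC-Annexin V and propidium iodide and analysed by flow cytometry. Quadrant gating separated viable, early apoptotic, late apoptotic (Q2) and necrotic populations.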

[2] = target: T1, Retinoblastoma-associated protein (Homo sapiens) (UniProt P06400); assay: Inhibition of Rb phosphorylation in human KOPN8 cells after 24 hrs by Western blot analysis; assay type: cell-based
T1 sequence (whole entry): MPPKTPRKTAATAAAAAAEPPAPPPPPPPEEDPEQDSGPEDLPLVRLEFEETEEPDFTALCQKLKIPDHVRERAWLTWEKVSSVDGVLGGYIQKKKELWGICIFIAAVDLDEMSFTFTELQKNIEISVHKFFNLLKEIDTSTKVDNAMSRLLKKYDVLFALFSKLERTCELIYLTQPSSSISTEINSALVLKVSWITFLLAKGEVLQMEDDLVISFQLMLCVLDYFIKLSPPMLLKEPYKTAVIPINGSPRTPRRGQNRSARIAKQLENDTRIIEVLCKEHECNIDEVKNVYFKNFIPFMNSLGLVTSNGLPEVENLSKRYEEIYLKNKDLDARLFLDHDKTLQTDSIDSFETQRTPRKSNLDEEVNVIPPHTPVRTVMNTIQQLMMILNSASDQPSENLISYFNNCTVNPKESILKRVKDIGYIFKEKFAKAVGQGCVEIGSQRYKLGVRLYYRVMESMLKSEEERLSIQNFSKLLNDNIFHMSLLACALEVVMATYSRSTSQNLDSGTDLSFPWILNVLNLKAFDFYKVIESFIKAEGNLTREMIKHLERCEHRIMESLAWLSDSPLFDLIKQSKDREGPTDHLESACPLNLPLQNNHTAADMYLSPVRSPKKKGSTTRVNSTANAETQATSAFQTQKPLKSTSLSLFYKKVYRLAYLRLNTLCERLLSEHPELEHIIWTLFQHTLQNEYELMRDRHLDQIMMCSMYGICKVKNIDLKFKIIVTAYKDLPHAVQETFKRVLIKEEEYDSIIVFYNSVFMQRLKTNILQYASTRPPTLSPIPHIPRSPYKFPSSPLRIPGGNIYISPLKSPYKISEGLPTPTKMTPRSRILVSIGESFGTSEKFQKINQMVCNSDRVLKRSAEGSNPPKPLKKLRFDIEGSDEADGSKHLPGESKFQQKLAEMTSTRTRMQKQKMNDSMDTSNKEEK
Summary of the method: (§2)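 KOPN-8 cells were exposed to compound for 3 h and 24 h, with or without N-acetylcysteine added to a parallel set as antioxidant. Lysates were analysed by Western blot for cleaved PARP, Mcl-1, Ser-2-phosphorylated RNAPII CTD, cMyc, total Rb and pRb. Signals were compared against controls for dose-dependent change.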

[3] = test system: MCF7; assay: Induction of oxidative stress in human MCF7 cells transfected with mRuby-Mito-7 with fugene assessed as increase in intracellular total ROS levels at 50 uM measured after 1 hr by fluorimetric analysis; assay type: functional, cell-based
Summary of the method: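 MCF-7 cells carried an mRuby-Cox8A mitochondrial label. They were exposed to 50 of compound, alone or together with 50 of N-acetylcysteine, for 1 h. Cells were then stained with CellROX green (ex/em 485/520 nm) plus Hoechst 33342 nuclear stain. Total and mitochondrial ROS fluorescence was imaged in live cells and quantified relative to control.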

[4] = test system: KOPN-8; assay: Induction of apoptosis in human KOPN8 cells assessed as effect on Mcl-1 level at 100 uM pre-treated with NAC for 1 hr and measured after 3 hrs by Western blot analysis relative to control; assay type: functional; summary of the method: as §2
[5] = test system: KOPN-8; assay: Induction of apoptosis in human KOPN8 cells assessed as effect on Mcl-1 level at 10 uM after 3 hrs by Western blot analysis relative to control; assay type: functional
Summary of the method: (§3)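 KOPN-8 cells were treated at 10–100 µM final, with or without N-acetylcysteine co-addition, for 3 h and 24 h. Lysates were analysed by Western blot for PARP cleavage, Mcl-1, phospho-Ser2 RNAPII CTD, c-Myc, total Rb and pRb. Levels are relative to the vehicle control.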

[6] = test system: KOPN-8; assay: Induction of apoptosis in human KOPN8 cells assessed as effect on Mcl-1 level at 10 uM pre-treated with NAC for 1 hr and measured after 24 hrs by Western blot analysis relative to control; assay type: functional
[7] = species on record: Homo sapiens; assay: Inhibition of RNA polymerase 2 C-terminal domain phosphorylation at Ser2 residue in human KOPN8 cells at 10 uM pre-treated with NAC for 1 hr and measured after 3 hrs by Western blot analysis relative to control; assay type: cell-based; summary of the method: as §2
[8] = species on record: Homo sapiens; assay: Inhibition of RNA polymerase 2 C-terminal domain phosphorylation at Ser2 residue in human KOPN8 cells at 10 uM pre-treated with NAC for 1 hr and measured after 24 hrs by Western blot analysis relative to control; assay type: cell-based; summary of the method: as §2
[9] = species on record: Homo sapiens; assay: Inhibition of RNA polymerase 2 C-terminal domain phosphorylation at Ser2 residue in human KOPN8 cells at 30 uM after 24 hrs by Western blot analysis relative to control; assay type: cell-based; summary of the method: as §2
[10] = species on record: Homo sapiens; assay: Inhibition of RNA polymerase 2 C-terminal domain phosphorylation at Ser2 residue in human KOPN8 cells at 100 uM after 24 hrs by Western blot analysis relative to control; assay type: cell-based; summary of the method: as §2
[11] = test system: KOPN-8; assay: Effect on c-Myc expression in human KOPN8 cells at 30 uM after 3 hrs by Western blot analysis relative to control; assay type: functional; summary of the method: as §3
[12] = test system: KOPN-8; assay: Effect on c-Myc expression in human KOPN8 cells at 10 uM pre-treated with NAC for 1 hr and measured after 3 hrs by Western blot analysis relative to control; assay type: functional
[13] = test system: KOPN-8; assay: Effect on c-Myc expression in human KOPN8 cells at 30 uM pre-treated with NAC for 1 hr and measured after 3 hrs by Western blot analysis relative to control; assay type: functional
[14] = test system: KOPN-8; assay: Effect on c-Myc expression in human KOPN8 cells at 100 uM after 24 hrs by Western blot analysis relative to control; assay type: functional; summary of the method: as §3
[15] = target: T1, Retinoblastoma-associated protein (Homo sapiens); assay: Inhibition of Rb phosphorylation in human KOPN8 cells assessed as ratio of phosphorylated Rb to total Rb levels at 30 uM pre-treated with NAC for 1 hr and measured after 3 hrs by Western blot analysis relative to control; assay type: cell-based
Summary of the method: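 KOPN-8 pre-B ALL cells were treated for 3 h and 24 h, with or without N-acetyl cysteine added to a parallel set of cells as an antioxidant/ROS quencher. Lysates were analysed by Western blot for phosphorylated Rb and total Rb. The same blots also probed PARP cleavage, Mcl-1, Ser-2-phosphorylated RNAPII CTD and cMyc.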

[16] = test system: KOPN-8; assay: Induction of apoptosis in human KOPN8 cells assessed as viable cells at 5 uM after 24 hrs by Annexin V-FITC/propidium iodide staining-based flow cytometry (reference value: 85.2%); assay type: functional; conditions: KOPN-8, 24 h, read-out: Activity; summary of the method: as §1
[17] = test system: MDA-MB-231; assay: Cell cycle arrest in human MDA-MB-231 cells assessed as accumulation at G0/G1 phase at 5 uM after 24 hrs by propidium iodide staining-based flow cytometry (reference value: 70.47%); assay type: functional
[18] = test system: KOPN-8; assay: Effect on c-Myc expression in human KOPN8 cells at 0.5 uM after 3 hrs by Western blot analysis relative to control; assay type: functional

SMILES	viability at 10 µM [1]	inhibition [2]	Activity [3]	fold change (FC) [4]	fold change (FC) [5]	fold change (FC) [6]	fold change (FC) [7]	fold change (FC) [8]	fold change (FC) [9]	fold change (FC) [10]	fold change (FC) [11]	fold change (FC) [12]	fold change (FC) [13]	fold change (FC) [14]	fold change (FC) [15]	viability at 5 µM [16]	Activity [17]	fold change (FC) [18]
COc1ccc(-c2c(I)c(=O)c3c(OC)cc(OC)cc3n2S(=O)(=O)c2ccc(OC)cc2)cc1	8.5%	Dose-dependent effect	Active	0.5	0.8	0.8	1	1.5	1.6	0.2	0.6	0.9	1	0.1	1	–	–	–
CN(C)C(=O)c1cc2cnc(Nc3ccc(N4CCNCC4)cn3)nc2n1C1CCCC1 [RIBOCICLIB]	–	–	–	–	–	–	–	–	–	–	–	–	–	–	–	2.3%	90.85%	1
